Here are results for five compounds from PMC12949657 (Journal of medicinal chemistry, 2024).

Values after ≈ are worked out from the molar mass of the structure shown.

Data set [1] is described as follows: Mouse snapshot 5 h PK study. In kind it is in vivo. The conditions noted are these: female, CD-1, mouse, plasma, po, 25 mg/kg. The gist of the method:
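Two female CD-1 mice received a single oral 25 mg/kg dose in 5% DMA/60% PEG300/35% D5W. Blood was collected into K2EDTA pre-dose and at 0.5, 1, 3 and 5 h, kept on ice, and spun to plasma stored at −80 °C. Quantitation was by LC-MS/MS against plasma standard curves (1/x² weighting) after acetonitrile/methanol precipitation with verapamil internal standard. AUC was calculated by trapezoidal integration.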

Data set [2] relates to Enterococcus faecium NCTC 7171 (ATCC 19434). The experiment in a line: Antibacterial growth inhibition. Format: cell-based. The conditions noted are these: ATCC19434|NCTC7171, read-out: E. faecium MIC.
Data set [3] is described as follows: Human plasma protein binding. In kind it is in vitro ADME.
Data set [4] can be described thus: Mouse dose tolerability/proportionality study. Format: in vivo.
The test system of data set [5] is E. faecium NCTC 7171. The experiment in a line: Griess assay for intrabacterial NO release. The conditions noted are these: 100 μM, 24 h and 48 h. Format: cell-based, Enterococcus faecium. A digest of the protocol: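 E. faecium NCTC 7171 was started from a single colony in Mueller-Hinton medium and grown to OD600 0.4. The culture was split into untreated, test compound (100 μM) and DEA-NONOate (100 μM) batches. At 24 h and 48 h, samples were centrifuged and supernatants mixed with fresh Griess reagent for 30 min at rt. A548 was read, and nitrite was estimated against sodium nitrite standards (50–0.78 μM, 2-fold, in Mueller-Hinton).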

Data set [6] can be described thus: Mouse plasma protein binding. Format: in vitro ADME.
The next data set has as its system Pseudomonas aeruginosa. The experiment in a line: MIC assay, P. aeruginosa. Format: cell-based.
The target in the next data set is CYP3A4 (Homo sapiens, UniProt P08684). In words: Human cytochrome P450 inhibition assay, 3A4. The conditions noted are these: human liver microsomes, 0 – 50 μM. In kind it is in vitro ADME. In general terms: Liver microsomes are vesicles of endoplasmic reticulum, rich in cytochrome P450 enzymes.
For another data set, the system named is Staphylococcus aureus. The experiment in a line: MIC assay, S. aureus. In kind it is cell-based.
In the next data set the test system is Acinetobacter baumannii. In words: MIC assay, A. baumannii. In kind it is cell-based.
The target in another data set is T1, CYP1A2 (Homo sapiens, UniProt P05177).
T1 sequence (P05177 1-516): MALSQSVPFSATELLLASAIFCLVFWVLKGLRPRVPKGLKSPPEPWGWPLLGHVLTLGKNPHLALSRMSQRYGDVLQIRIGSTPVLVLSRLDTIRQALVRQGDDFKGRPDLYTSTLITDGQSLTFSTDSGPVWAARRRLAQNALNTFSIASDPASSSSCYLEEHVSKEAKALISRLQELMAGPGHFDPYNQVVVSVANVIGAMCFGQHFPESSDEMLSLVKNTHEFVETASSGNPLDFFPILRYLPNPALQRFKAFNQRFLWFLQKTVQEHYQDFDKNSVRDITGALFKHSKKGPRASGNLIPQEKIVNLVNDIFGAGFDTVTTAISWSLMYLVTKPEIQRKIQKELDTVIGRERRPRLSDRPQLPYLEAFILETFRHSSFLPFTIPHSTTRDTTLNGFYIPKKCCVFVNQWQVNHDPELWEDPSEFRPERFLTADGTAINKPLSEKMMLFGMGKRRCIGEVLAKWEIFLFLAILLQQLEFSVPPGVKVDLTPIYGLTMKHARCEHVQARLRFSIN
In words: Human cytochrome P450 inhibition assay, 1A2. The conditions noted are these: human liver microsomes, 0 – 50 μM. In kind it is in vitro ADME.

The next data set deals with CYP2D6 (Homo sapiens, UniProt P10635). The experiment in a line: Human cytochrome P450 inhibition assay, 2D6. The conditions noted are these: human liver microsomes, 0 – 50 μM. In kind it is in vitro ADME.
Another data set deals with CYP2C9 (Homo sapiens, UniProt P11712). The experiment in a line: Human cytochrome P450 inhibition assay, 2C9. Format: in vitro ADME. The conditions noted are these: human liver microsomes, 0 – 50 μM.
The next data set has as its system E. faecium EN 2966. In words: MIC assay, vancomycin-resistant E. faecium EN 2966. Format: cell-based, Enterococcus faecium.
A further data set deals with CYP2C19 (Homo sapiens, UniProt P33261). In words: Human cytochrome P450 inhibition assay, 2C19. Format: in vitro ADME. The following applies: human liver microsomes, 0 – 50 μM.
For data set [7], the system named is E. faecium NCTC 7171. The experiment in a line: Minimum bactericidal concentration. In kind it is cell-based. The conditions noted are these: Enterococcus faecium, NCTC7171, read-out: minimal bactericidal concentration (MBC). A digest of the protocol:
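MBC was taken from the broth microdilution MIC plate. Mid-log E. faecium (OD600 0.2–0.3) was diluted 1:1000 into cation-adjusted Mueller-Hinton II broth with 1% IsoVitaleX, with test compound typically at 200–0.1 μg/mL, and incubated overnight at 37 °C. Wells were mixed, serially diluted 10-fold in DPBS and plated on Mueller-Hinton plus 1% IsoVitaleX agar. Colonies were counted after 2 d at 37 °C.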

Another data set relates to Klebsiella pneumoniae. In words: MIC assay, K. pneumoniae. Format: cell-based.
For a further data set, the system named is E. faecium. The following applies: cited from earlier work.

Chain of CYP2C19 (P33261 whole entry): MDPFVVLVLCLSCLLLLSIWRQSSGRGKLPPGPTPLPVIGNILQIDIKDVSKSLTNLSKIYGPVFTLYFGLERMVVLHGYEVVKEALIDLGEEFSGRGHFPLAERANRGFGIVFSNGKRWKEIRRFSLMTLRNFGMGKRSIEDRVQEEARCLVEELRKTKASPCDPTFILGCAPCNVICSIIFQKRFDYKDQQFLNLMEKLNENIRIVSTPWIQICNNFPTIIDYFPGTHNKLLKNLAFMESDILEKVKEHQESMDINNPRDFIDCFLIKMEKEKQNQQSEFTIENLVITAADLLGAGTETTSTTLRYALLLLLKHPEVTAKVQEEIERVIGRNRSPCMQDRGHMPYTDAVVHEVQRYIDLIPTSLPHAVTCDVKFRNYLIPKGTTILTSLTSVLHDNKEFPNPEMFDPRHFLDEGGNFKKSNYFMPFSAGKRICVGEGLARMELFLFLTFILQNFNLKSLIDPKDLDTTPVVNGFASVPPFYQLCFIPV
Chain of CYP2D6 (P10635 whole entry): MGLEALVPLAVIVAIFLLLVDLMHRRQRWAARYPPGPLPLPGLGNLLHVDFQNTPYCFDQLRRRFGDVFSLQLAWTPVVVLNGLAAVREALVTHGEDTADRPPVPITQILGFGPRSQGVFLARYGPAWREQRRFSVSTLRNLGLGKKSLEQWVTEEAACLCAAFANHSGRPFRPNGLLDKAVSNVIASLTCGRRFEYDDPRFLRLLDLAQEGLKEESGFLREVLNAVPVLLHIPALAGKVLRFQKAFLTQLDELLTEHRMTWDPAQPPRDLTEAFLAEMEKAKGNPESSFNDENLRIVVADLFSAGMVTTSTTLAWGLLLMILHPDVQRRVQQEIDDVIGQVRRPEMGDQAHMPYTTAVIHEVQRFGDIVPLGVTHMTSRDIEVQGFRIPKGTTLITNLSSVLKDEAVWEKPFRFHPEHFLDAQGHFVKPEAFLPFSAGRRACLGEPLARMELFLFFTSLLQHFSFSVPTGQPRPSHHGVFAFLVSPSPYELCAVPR
Chain of CYP3A4 (P08684 whole entry): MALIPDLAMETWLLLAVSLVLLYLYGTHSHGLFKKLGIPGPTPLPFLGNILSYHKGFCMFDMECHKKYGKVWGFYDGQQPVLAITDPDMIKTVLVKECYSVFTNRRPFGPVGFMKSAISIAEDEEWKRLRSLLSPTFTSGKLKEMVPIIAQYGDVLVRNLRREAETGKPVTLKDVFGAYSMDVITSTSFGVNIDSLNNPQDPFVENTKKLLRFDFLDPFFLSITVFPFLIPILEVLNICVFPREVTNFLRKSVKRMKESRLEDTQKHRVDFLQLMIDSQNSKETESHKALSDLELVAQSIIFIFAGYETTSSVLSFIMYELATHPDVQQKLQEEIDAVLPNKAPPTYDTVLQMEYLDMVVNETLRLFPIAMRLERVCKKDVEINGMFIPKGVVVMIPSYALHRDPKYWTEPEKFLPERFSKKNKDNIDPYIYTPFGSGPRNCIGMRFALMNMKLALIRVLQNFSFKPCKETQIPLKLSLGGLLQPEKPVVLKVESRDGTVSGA
Chain of CYP2C9 (P11712 whole entry): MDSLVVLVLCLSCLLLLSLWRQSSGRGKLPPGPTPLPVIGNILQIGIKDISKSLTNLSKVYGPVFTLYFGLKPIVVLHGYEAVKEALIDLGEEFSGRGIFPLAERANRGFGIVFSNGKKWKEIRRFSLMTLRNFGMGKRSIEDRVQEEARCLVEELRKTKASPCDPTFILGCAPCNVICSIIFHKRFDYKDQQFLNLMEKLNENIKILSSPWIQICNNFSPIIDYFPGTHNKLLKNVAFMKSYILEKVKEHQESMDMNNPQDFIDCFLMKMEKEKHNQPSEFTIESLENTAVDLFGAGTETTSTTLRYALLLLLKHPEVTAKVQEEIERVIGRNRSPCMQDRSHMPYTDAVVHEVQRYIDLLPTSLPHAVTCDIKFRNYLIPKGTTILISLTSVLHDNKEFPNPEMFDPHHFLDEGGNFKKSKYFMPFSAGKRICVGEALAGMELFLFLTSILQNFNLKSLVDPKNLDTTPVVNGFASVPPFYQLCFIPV

For orientation: AUC(0-t) means the area under the concentration-time curve up to a stated or last time point. As to `O=C(NNC(=O)c1cc2cc(Cl)cc(Cl)c2s1)c1ccc([N+](=O)[O-])o1` [Compound 22], in data set [1], the AUC(0-t) stood at 43800 ng·h/mL.

`O=C(NNC(=O)c1cc2cc(C(F)(F)F)cc(Cl)c2s1)c1ccc([N+](=O)[O-])o1` [Compound 25] displayed an AUC(0-t) in [1] of 111000 ng·h/mL.

For orientation: MIC means the smallest concentration in the dilution series that meets the test's criterion for growth inhibition. Consider `O=C(NNC(=O)c1cc2ccccc2s1)c1ccc([N+](=O)[O-])o1` [JSF-2827, N'-(benzo[b]thiophene-2-carbonyl)-5-nitrofuran-2-carbohydrazide], for which the minimum inhibitory concentration (MIC) in data set [2] came out at 0.75 µM (≈ 0.248 µg/mL).

`O=C(NNC(=O)c1sc2cc(Cl)ccc2c1Cl)c1ccc([N+](=O)[O-])o1` [JSF-3269]: the “binding to human plasma” value in data set [3] is recorded as 99.3%. In addition, the “exposure (AUC0-24h) dose proportionality” value in [4] (mice, 50, 150 and 300 mg/kg po) was “appeared to plateau between 150 and 300 mg/kg”. The dose tolerability result in data set [4] (mice, doses up to the highest level tested of 300 mg/kg po) is “tolerated”. Further, the “intracellular release of NO• (nitrite in supernatant)” value with E. faecium NCTC 7171 [5] is “no evidence was found to support the intracellular release of NO•”. In addition, in [6], the “binding to mouse plasma” value amounted to 99.99%. Also, the minimum inhibitory concentration (MIC) is more than 120 µM in the data set with Pseudomonas aeruginosa; 16 µM (≈ 6.4 µg/mL) against Staphylococcus aureus; 1.9 to 3.8 µM (≈ 0.76 to 1.52 µg/mL) in [2]; more than 120 µM in the data set with Acinetobacter baumannii; “the same MIC as versus the NCTC 7171 strain” with E. faecium EN 2966; more than 120 µM with Klebsiella pneumoniae. In addition, the “inhibition of human cytochrome P450 3A4” value against CYP3A4 is given as “not a significant inhibitor”. Besides, the “inhibition of human cytochrome P450 1A2” value at CYP1A2 was “not a significant inhibitor”. For the same compound, the “inhibition of human cytochrome P450 2D6” value at CYP2D6 was “not a significant inhibitor”. Also, the “inhibition of human cytochrome P450 2C9” value on CYP2C9 is on record as “not a significant inhibitor”. On CYP2C19, the “inhibition of human cytochrome P450 2C19” value was “not a significant inhibitor”. In the data set on E. faecium NCTC 7171 [7], the MBC fell in the range of 7.7 to 15 µM (≈ 3.08 to 6 µg/mL).

`O=C1CN(/N=C/c2ccc([N+](=O)[O-])o2)C(=O)N1` [nitrofurantoin]: the “in vitro efficacy versus E. faecium” value with E. faecium is listed as “limited in vitro efficacy”.
